According to the EternaBench riboswitch data:

System: MS2 coat protein
Assay: apparent Kd, MS2 coat protein; higher = weaker binding; RNA-MaP array; FMN 200 µM where present
In short: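 SNAP-549-labelled MS2 coat protein, doubled from 0.7 or 1.5 nM to 3 µM, was titrated over designs transcribed by stalled E. coli RNA polymerase on Illumina sequencing-chip clusters. Titrations were run without and then with constant ligand in 100 mM Tris-HCl pH 7.5, 80 mM KCl, 4 mM MgCl2, BSA, DTT, yeast tRNA and Tween-20. The apparent Kd is the median of filtered per-cluster fits to green signal normalised to red-channel RNA signal and control-cluster median Fmax.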

[1] = designed as: ON switch for flavin mononucleotide, no ligand
[2] = ligand present: flavin mononucleotide, designed as: ON switch for flavin mononucleotide
[3] = designed as: OFF switch for flavin mononucleotide, no ligand
[4] = ligand present: flavin mononucleotide, designed as: OFF switch for flavin mononucleotide

| Sequence | apparent Kd [1] | apparent Kd [2] | apparent Kd [3] | apparent Kd [4] |
| --- | --- | --- | --- | --- |
| UAGGACUACGUAGGAUAUGUAGUAUAUUACUACAUGAGGAUCACCCAUGUAAGCAUGUUAUUAGGACAGAAGGACGUGGUAAAU | 43.6 nM | 13.7 nM | – | – |
| UAGUAUAAGGGCAUUAAACAUGAGGAUCACCCAUGUACGAUAGAGGAUAUGCAUUUCAGUUUAGAGUAGAAGGUUAGAGAAUUG | – | – | 39.5 nM | 41.6 nM |
| UAGUGAUUGCAAGGAUAUGCUAGUUUUUAUUUGUGUUUGAUAACAAACAUGAGGAUCACCCAUGUGCAGAAGGUGCUAGAUAUG | 566 nM | 510 nM | – | – |
| UAGUUAUUCACAGGAUAUCGCCUCUUAUUACAUGAGGAUCACCCAUGUUUAUUUUGUUACAUGUUCGAGAAGGGUGUAGCCGUU | – | – | 345 nM | 375 nM |
| UAUAAGAACGAAGGAUAUGGUUACAUGAGGAUCACCCAUGUAUGUAUAUUGAUCUAGUAUUAUAACCAGAAGGUCGAGAGUAUA | – | – | 16.1 nM | 27.1 nM |
| UAUAGGCUAGGAUAUACAACACUUGGUUCGAAUGUUUGGAGACAUGAGGAUCACCCAUGUAGAAGGAGCAUUUC | – | – | 64.8 nM | 190 nM |
| UAUAUAUAGUAAGGAUAUGUAAUUAUUUUAUUAACAGAAGGUACUGACAUGAGGAUCACCCAUGUUUUAGUGUGGGCAUGUAGA | – | – | 83.5 nM | 184 nM |
| UAUAUAUAGUAAGGAUAUGUAUUAAUUUAAUAAACAGAAGGUACUGACAUGAGGAUCACCCAUGUUUUAGUGUGGGCAUGUAGA | – | – | 98 nM | 140 nM |
| UAUAUGUAUGUAGGAUAUGGUAUAUAAAAUAUACCAGAAGGACAUGAGGAUCACCCAUGUAUGAAAUUCCAUAAUAACCGUGUA | – | – | 11.3 nM | 11 nM |
| UAUAUGUCAGGAUAUCGAUUGGAAUGGAAUUCAGUUCUGGUUGAGAAGGGACAUGAGGAUCACCCAUGUUUUUC | – | – | 37.3 nM | 171 nM |
| UAUAUGUCAGGAUAUCGAUUGGAAUGGAAUUUAGUUUUGGUCGAGAAGGGACAUGAGGAUCACCCAUGUUCCUC | – | – | 30.9 nM | 134 nM |
| UAUAUGUCAGGAUAUCGCAACUGCGCGCGCAAGAAUCAUAACGAGAAGGGACAUGAGGAUCACCCAUGUACACU | – | – | 18.6 nM | 25.7 nM |
| UAUAUGUCAGGAUAUUAAUUAAGAUGGAAUUUAGUCUUAGUUGAGAAGGGACAUGAGGAUCACCCAUGUUCCUC | – | – | 19.7 nM | 159 nM |
| UAUAUGUCAGGAUAUUAGUUGUGUUAGAAUUUAUCUUCUGCUGAGAAGGGACAUGAGGAUCACCCAUGUUCCUC | – | – | 14.5 nM | 16 nM |
| UAUAUGUCAGGAUAUUGAUUGGGAUGGAAUUUAGUUUUGGUUAAGAAGGGACAUGAGGAUCACCCAUGUUCCUC | – | – | 17.1 nM | 18.4 nM |
| UAUAUGUGAGGAUAUCAGGUGUGCUAGCGAACUGGUACAUCUGAGAAGGCACAUGAGGAUCACCCAUGUAUCUU | – | – | 27.7 nM | 105 nM |
| UAUCGAGUAGCAGGAUAUUAUGUGGCUAAUUCCGAGUCUGAUGCUUCACAUGAGGAUCACCCAUGUAAGAAGGGCUAACUCGGG | – | – | 26.2 nM | 63.7 nM |
| UAUCGGAGCAGAGGAUAUUACAUGAGGAUCACCCAUGUAUGAACCAAUAGCUGGAAACAGCAAUGUAAGAAGGCUGCUCCGACA | – | – | 11.9 nM | 163 nM |
| UAUGAACAUGAGGAUCACCCAUGUGGUAAGAUCACAGGAUAUCACCUCGGACGUGCGAUGUGAGAAGGGUGAUGGU | 585 nM | 113 nM | – | – |
| UAUGUAUUCGUAGGAUAUCCGUUGAGACCGUGUGGAGAAGGACGAACAUGAGGAUCACCCAUGUAUCAUGGUGUAGACAAUUUU | – | – | 115 nM | 353 nM |
| UAUGUUUCGCAGAAGGGAACGGUUUAUAACAAUUCAGGAUAUGCGACAUGAGGAUCACCCAUGUAGCAGUAUAUAGGGUUGAAU | – | – | 7.5 nM | 45.9 nM |
| UAUUAAUACAUAUACAUGAGGAUCACCCAUGUCAAAAGACAUGAGGAUAUGGAUCCUAAUUGGAUCCAGAAGGCAUGAAUAAUU | 347 nM | 17.6 nM | – | – |
| UAUUAUCACGAAGGAUAUGCUGACAUGAGGAUCACCCAUGUAUGUAUAUUGGUCCAGCGUAUUUAGCAGAAGGUCGUGAGUAAA | – | – | 45.4 nM | 73.5 nM |
| UCAAGUAUGUAGGAUAUCGAUGUCCUCGGACAUCGAGAAGGACGUACAUGAGGAUCACCCAUGUAACUUGCAUG | – | – | 63.8 nM | 84.9 nM |
| UCACGGGACUAAGGAUAUACAUGAACCAUUUUUGUAGAAGGUAGAAUGUUUGAUCAUAAACUAAACAUGAGGAUCACCCAUGUU | – | – | 23.4 nM | 21 nM |
| UCAGUUCUGCAAGGAUAUCGUCCUAGUUUGGUACGAGAAGGUGCUUUUGUUUUUUCCUUGUGUUGACAUGAGGAUCACCCAUGU | – | – | 35.8 nM | 46.5 nM |
| UCAUACAUGACAUGACAUGACAUGAGGAUCACCCAUGUUUACAAGGAUAUGUUGAUGAAACAUCAACAGAAGGUGUAUUGGACU | – | – | 51.8 nM | 172 nM |
| UCAUACAUUCGAGGAUAUCGGUGAUUAAUUUUACGAGAAGGCGAUAUAAGAUUUAAUUUUUAAGACAUGAGGAUCACCCAUGUA | 30.7 nM | 29.6 nM | – | – |

| Sequence | apparent Kd [1] | apparent Kd [2] | apparent Kd [3] | apparent Kd [4] |
| --- | --- | --- | --- | --- |
| UCAUACGGUGAGGAUAUCUCCGCUAAAGUGUGUAGAGAAGGCGCUACAUGAGGAUCACCCAUGUUUAUGGGCAG | – | – | 403 nM | 228 nM |
| UCAUCUUGUCGAGGAUAUAUUAACAUGACAUGAGACACAUGAGGAUCACCCAUGUAUUUUUUUUUAUAGAAGGCGACUAUAUGU | 32.6 nM | 52.9 nM | – | – |
| UCAUGAUAUGUAGGAUAUCACAUUUAUUGAUUAAUAUAUGAAUAUAGAAUUUGAGAAGGACAUUUACAUGAGGAUCACCCAUGU | – | – | 15.8 nM | 16.7 nM |
| UCAUGGAAGUAGAAGGGUAAUAUAUUAGAUUUUACUAUUAGAUGUAGAUAUACAGGAUAUGCGAACAUGAGGAUCACCCAUGUG | – | – | 62.7 nM | 35.6 nM |
| UCAUUAUAAAUCCAUCAUAACUACAUGAGGAUCACCCAUGUGCAGGAUAUCGAUAAUUUAACUAACGAGAAGGGCAUUUACAGA | – | – | 37.6 nM | 139 nM |
| UCAUUGGUAGUGAGGAUAUCGGUGUGAUGGAAUGACGAGAAGGCACAUGAGGAUCACCCAUGUAAGAUUGGGCU | – | – | 314 nM | 436 nM |
| UCAUUUAAUACAGGAUAUGUUAGUAUACAGUAGAUUGGUUAUAACAUAAUAACAGAAGGGUAGAACAUGAGGAUCACCCAUGUA | 86 nM | 64.6 nM | – | – |
| UCAUUUAUUACAGGAUAUGUUAGUAUACAGUUGUUUGGUUAUUACUUAUUAACAGAAGGGUAGAACAUGAGGAUCACCCAUGUA | 80.4 nM | 40.7 nM | – | – |
| UCAUUUCAGUAAGGAUAUUAAAUCAUGACGAUACAUGAGGAUCACCCAUGUUAAGAAGGUACUAAUACAAAUAAUGCAUUGUUC | – | – | 12.8 nM | 11.1 nM |
| UCCAACAUGAGGAUCACCCAUGUACAGGAUAUUAGAUCAGCUCAGCGCGUCCGUCAAGAUAUUUCUAAGAAGGGUACUGGGUAC | – | – | 20.2 nM | 33.1 nM |
| UCCACUGCUGAGAAGGGAUACGUCUGGUUCGCAUCAGGAUAUCGAUACAGUGCAGCAUGAGGACAUGAGGAUCACCCAUGUGUG | 103 nM | 53.6 nM | – | – |
| UCCCGGGUGCAGAAGGGAUAGGCCUAUUUUCGUGGUAUCCAAACCUAACAUGAGGAUCACCCAUGUCAGGAUAUGCCCACGGGA | – | – | 4.87 nM | 5.29 nM |
| UCCCGGUAAGAAGGAUAUACAUGAGGAUCACCCAUGUAUUAAACAUAUACUGGCCGUGGCCUUGUGUAGAAGGUCUGUCGGUCA | – | – | 6.75 nM | 5.97 nM |
| UCCGCUCGAGGAUAUACAUGAGGAUCACCCAUGUUUCCCUGUUGCUUGGCCUCAGGAUGUAGAAGGCGACGCUA | – | – | 17.6 nM | 19.8 nM |
| UCCGCUCGAGGAUAUACAUGAGGAUCACCCAUGUUUCCCUGUUGUUUGGCCUCAGGAUGUAGAAGGCGACGCUA | – | – | 18.3 nM | 23.6 nM |
| UCCUCACAUGAGGAUCACCCAUGUCAGGAUAUCUCACAGCUAAAGAAUAAAGGCUGCAAGAGAAGGGACACAAU | – | – | 21.6 nM | 48.1 nM |
| UCCUGGCGAGGAUAUACAAUGUUUUUCGCGUGUUGUUGCGAACAUGAGGAUCACCCAUGUAGAAGGUGCUACUG | – | – | 278 nM | 225 nM |
| UCCUUAUCGGUCAGGAUAUACACCCGUUUCUCCUUGUAGAAGGGACAUGAGGAUCACCCAUGUACUGUACAUUU | – | – | 30 nM | 31 nM |
| UCCUUGUCCUGAGGAUAUCCGCGGUGACCAAAAGGAGAAGGCAGGACAUGAGGAUCACCCAUGUACCCAGAAAACGUGCAGAGU | – | – | 30.1 nM | 197 nM |
| UCCUUGUCCUGAGGAUAUCCGCGGUUCCCAAAAGGAGAAGGCAGGACAUGAGGAUCACCCAUGUACCCAGAAAACGUGCAGAAU | – | – | 9.87 nM | 42.7 nM |
| UCGAAAAUGCAAGGAUAUCAAUUAUAGCUAAAUUAGACAUGAGGAUCACCCAUGUAAAUAUGGAGUGAGAAGGUGCAAUAAUUU | 453 nM | 174 nM | – | – |
| UCGAACGGAAACAAAGUCUUCGGACAUGAGGAUCACCCAUGUAAGGAUAUGCCUACUAAAAGUAGGCAGAAGGUACGCGUUCGA | – | – | 22.1 nM | 51.1 nM |
| UCGACCAGCGCAACUCGAACAUGAGGAUCACCCAUGUACUCCAGAAGGCCGCCCAAGUACGGAGUGGAGGAUAUGGAGGUUCUC | 56.9 nM | 86.1 nM | – | – |
| UCGACGAAAGUCGAACGAUGUAGCAGAAGGACAUGAGGAUCACCCAUGUCAGCUGUAACAGCCAUGUAGGAUAUGCUACAUCGA | – | – | 3.96 nM | 5.54 nM |
| UCGAUGCUAGGAUAUACGUAUACCUCCACCGUUGAUUCCUAACAUGAGGAUCACCCAUGUAGAAGGAGCAUCUA | – | – | 23.8 nM | 23.6 nM |
| UCGAUGCUAGGAUAUACUAAUAAAACUACUGUAGUGUCUUCACAUGAGGAUCACCCAUGUAGAAGGAGCAUCUA | – | – | 28.3 nM | 21.8 nM |
| UCGCUGCGAGGAUAUACGUGCGCGCGCUCGCGUUCGCGCGUACAUGAGGAUCACCCAUGUAGAAGGCGCGCUGC | – | – | 13.5 nM | 13.2 nM |
